In brackets after ≈: the same amount, converted by molar mass. Activity calls are given as the source filed them. The calls are words filed in the database; no cut-off is given here.
Legend:
[1] = system: BT-20; test: Antimigratory activity against human BT20 cells assessed as mean rate of migration after 48 hrs by wound closure assay; format: functional
Outline: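 Kinetic wound-closure assay in confluent BT-20 monolayers grown in MEM with 10% FBS, wounded 30 min after addition of a range of concentrations or DMSO. Wound area measured from digital images at 3–72 h post-wounding.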

[2] = system: BT-20; test: Antiproliferative activity against human BT20 cells assessed as after 48 hrs by […]; format: functional, cell-based; details: BT-20, 48 h
Outline: (§1)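 BT-20 cells, 5,000/well, grown 24 h at 37 °C, 5% CO2 before treatment with a range of concentrations or 1% DMSO for 48 h. Cell number by WST-8 tetrazolium absorbance at 450 nm after 3 h, versus an initial plate read at time of dosing. Four wells per experiment, three independent experiments. IC50 fitted from 48 h mean cell numbers. MIC is significant reduction versus control (t-test).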

[3] = system: MDCK; test: Antimigratory activity against MDCK cells assessed as mean rate of migration by wound closure assay; format: functional, cell-based; details: Canis lupus familiaris
Outline: (§2)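 Screening scratch-wound assay on confluent monolayers in 24-well plates. Medium changed to fresh medium with 100 µM compound or 1% DMSO; wounds of 0.5–1.0 mm2 scraped with a micropipet tip 30 min later. Scored closed/open by inverted microscopy every 12 h for 72 h; antimigratory if wound remained open after DMSO controls closed. Trypan blue exclusion at end. Culture at 37 °C, 5% CO2.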

[4] = system: BT-20; test: Antiproliferative activity against human BT20 cells assessed as reduction in cell number after 48 hrs by […] assay; format: functional; details: for MIC: Homo sapiens, 48 h; outline: as §1
[5] = system: BT-20; test: Activity against human BT20 cells by trypan blue exclusion assay
[6] = system: T47D; test: Antimigratory activity against human T47D cells assessed as mean rate of migration by wound closure assay; format: functional, cell-based; outline: as §2
[7] = system: MDA-MB-435; test: Antimigratory activity against human MDA-MB-435 cells assessed as mean rate of migration by wound closure assay; format: functional, cell-based; outline: as §2
[8] = Therapeutic index, ratio of MLC for humanBT20 cells to MIC for BT20 cells; format: cell-based, BT-20; details: human, read-out: TI

## CCCCCCCCO[C@H]1O[C@@H]2COC(=O)CC/C=C/CCC(=O)O[C@H]2[C@H](OC)[C@H]1OC
[1]
  MIC: 75 µM (≈ 34.2 µg/mL)
[2]
  IC50: 91.4 µM
[3]
  Activity: Active
[4]
  MLC: 300 µM (≈ 137 µg/mL)
  MIC: 50 µM (≈ 22.8 µg/mL)
[5]
  MLC: 125 µM (≈ 57.1 µg/mL)
[6]
  Activity: inactive
[7]
  Activity: Active
[8]
  selectivity ratio: 6

## CCCCCCCCO[C@H]1O[C@@H]2COC(=O)CCCCCCC(=O)O[C@H]2[C@H](O)[C@H]1O
[1]
  MIC: 50 µM (≈ 21.5 µg/mL)
[2]
  IC50: 38.1 µM
[3]
  Activity: Active
[4]
  MLC: 50 µM (≈ 21.5 µg/mL)
  MIC: 10 µM (≈ 4.31 µg/mL)
[5]
  MLC: 75 µM (≈ 32.3 µg/mL)
[6]
  Activity: inactive
[7]
  Activity: Active
[8]
  selectivity ratio: 5

## CCCCCCCCO[C@H]1O[C@H](CO)[C@@H](O)[C@H](OCc2ccccc2)[C@H]1OCc1ccccc1
[2]
  IC50: 52.9 µM
[4]
  MLC: 75 µM (≈ 35.4 µg/mL)
  MIC: 25 µM (≈ 11.8 µg/mL)
[8]
  selectivity ratio: 3

## CCCCCCCCO[C@H]1O[C@@H]2COC(=O)CC/C=C/CCC(=O)O[C@H]2[C@H](OCc2ccccc2)[C@H]1OCc1ccccc1
[2]
  IC50: 85.1 µM
[3]
  Activity: Active
[4]
  MLC: 300 µM (≈ 183 µg/mL)
  MIC: 10 µM (≈ 6.09 µg/mL)
[6]
  Activity: inactive
[7]
  Activity: Active
[8]
  selectivity ratio: 30

## CCCCCCCCO[C@H]1O[C@@H]2COC(c3ccccc3)O[C@H]2[C@H](O)[C@H]1O (stereo partly specified)
[2]
  IC50: 47.1 µM
[3]
  Activity: Active
[4]
  MLC: 75 µM (≈ 28.5 µg/mL)
  MIC: 10 µM (≈ 3.8 µg/mL)
[6]
  Activity: inactive
[7]
  Activity: Active
[8]
  selectivity ratio: 7.5

## CCCCCCCCO[C@@H]1O[C@@H]2COC(c3ccccc3)O[C@H]2[C@H](O)[C@H]1O (stereo partly specified)
[2]
  IC50: 72.1 µM
[3]
  Activity: Active
[4]
  MLC: 300 µM (≈ 114 µg/mL)
  MIC: 50 µM (≈ 19 µg/mL)
[6]
  Activity: inactive
[7]
  Activity: Active
[8]
  selectivity ratio: 6

## CCCCCCCCO[C@@H]1O[C@H](CO)[C@@H](O)[C@H](OCc2ccccc2)[C@H]1OCc1ccccc1
[2]
  IC50: 61.1 µM
[4]
  MLC: 100 µM (≈ 47.3 µg/mL)
  MIC: 25 µM (≈ 11.8 µg/mL)
[8]
  selectivity ratio: 4

## CCCCCCCCO[C@H]1O[C@@H]2COC(=O)CC[C@H]3O[C@@H]3CCC(=O)O[C@H]2[C@H](O)[C@H]1O
[1]
  MIC: 50 µM (≈ 22.2 µg/mL)
[2]
  IC50: 107 µM
[3]
  Activity: Active
[4]
  MLC: >300 µM
  MIC: 50 µM (≈ 22.2 µg/mL)
[5]
  MLC: 125 µM (≈ 55.6 µg/mL)
[6]
  Activity: inactive
[7]
  Activity: Active
[8]
  selectivity ratio: > 6

Source: ChEMBL document CHEMBL1221356, “Synthesis and evaluation of antimigratory and antiproliferative activities of lipid-linked [13]-macro-dilactones” (Bioorg Med Chem Lett, 2010)
